The list is not random: actives were taken first. Their share in the collection is about 1.3%.
PfGluPho inh = PfG6PD (Plasmodium falciparum) enzyme inhibition; PfGluPho enzyme, NADPH resazurin-diaphorase fluorescence; inhibition, % at 20 µM; actives 0.78% (n = 350,000);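 active = inhibition reaching at least a set limit at 20 µM in the primary screen, cut at about 59% in these data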
Diaph inh CS = inhibits diaphorase or chemically oxidizes, flagging diaphorase assay artifacts; inhibition, % at 20 µM; actives 0.69% (n = 190,000); diaphorase resazurin-to-resorufin fluorescence, NADH, 16 min; bacterial (C. kluyveri) enzyme, not human;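 active = primary screen inhibition at 20 µM above a set limit, cut at about 50% in these data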
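System: Bacterial diaphorase enzyme (C. kluyveri) | Incubation: 16-min room-temperature incubation before reading | Benchmarks: No-NADH positive control and DMSO neutral control | Measured by: Resorufin fluorescence 544/590 nm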
HKDC1 inhibitor = inhibitors of human hexokinase HKDC1; recombinant HKDC1, G6PDH/diaphorase resazurin coupled fluorescence; Q2TB90; inhibition, % at 20 µM; AID 493160; actives 0.16% (n = 340,000);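 active = inhibition above about 35% when tested at 20 µM, limit read from the data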
Target sequence (Q2TB90 whole entry, looked up): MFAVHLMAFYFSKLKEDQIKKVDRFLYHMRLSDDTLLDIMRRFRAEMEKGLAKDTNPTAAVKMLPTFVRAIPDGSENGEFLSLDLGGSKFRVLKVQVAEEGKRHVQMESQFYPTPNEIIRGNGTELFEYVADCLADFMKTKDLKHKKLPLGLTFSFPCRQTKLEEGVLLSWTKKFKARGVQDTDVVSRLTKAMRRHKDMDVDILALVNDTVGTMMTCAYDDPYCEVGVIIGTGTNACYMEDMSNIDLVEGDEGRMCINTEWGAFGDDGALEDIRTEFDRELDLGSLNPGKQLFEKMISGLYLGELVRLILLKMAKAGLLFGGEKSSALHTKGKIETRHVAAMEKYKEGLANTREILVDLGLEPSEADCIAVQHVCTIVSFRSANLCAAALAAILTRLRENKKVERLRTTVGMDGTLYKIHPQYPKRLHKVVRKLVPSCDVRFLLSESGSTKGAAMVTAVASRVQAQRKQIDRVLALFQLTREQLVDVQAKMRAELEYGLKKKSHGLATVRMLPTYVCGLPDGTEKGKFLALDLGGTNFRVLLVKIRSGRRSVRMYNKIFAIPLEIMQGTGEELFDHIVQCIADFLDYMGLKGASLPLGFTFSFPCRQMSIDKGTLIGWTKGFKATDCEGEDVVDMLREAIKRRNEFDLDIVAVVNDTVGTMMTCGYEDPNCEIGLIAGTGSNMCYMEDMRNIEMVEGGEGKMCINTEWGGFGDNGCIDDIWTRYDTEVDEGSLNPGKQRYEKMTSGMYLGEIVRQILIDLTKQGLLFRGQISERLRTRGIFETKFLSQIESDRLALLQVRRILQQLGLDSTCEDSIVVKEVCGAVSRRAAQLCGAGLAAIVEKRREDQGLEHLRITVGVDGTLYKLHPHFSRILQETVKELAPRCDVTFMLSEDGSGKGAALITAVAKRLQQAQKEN
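Test system: recombinant HKDC1 (HK5) hexokinase enzyme, produced in-house; Amount: enzyme 5 µg/mL final; Buffer or medium: Tris pH 8.0 buffer with MgCl2, Tween-20, BSA, BME; Reagent: glucose and ATP substrates; Doses: 20 µM test compound, 1% DMSO; Incubation: 90 min reaction incubation at room temperature, dark; Detection: resorufin fluorescence at 613 nm.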
G6PDH CS = counter-screen for G6PDH assay hits: L. mesenteroides G6PDH inhibition; Purified L. mesenteroides G6PDH, diaphorase/resazurin coupled fluorescence, 45 min; inhibition, % at 5 µM; AID 1020; actives 0.12% (n = 200,000); in the data active = inhibition above about 50%
TbHK1 inh = T. brucei hexokinase 1 inhibition; recombinant TbHK1, G6PDH-coupled NADH A340; inhibition, % at 10 µM; actives 0.11% (n = 220,000);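 active = inhibition of 50% or more in the single-dose primary screen; inactive = inhibition below 50%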
Numbers stand for hits.

`COc1cccc(OC)c1-c1nn2c(-c3cc(-c4ccccc4)n[nH]3)nnc2s1` gave PfGluPho inh inactive, Diaph inh CS inactive, HKDC1 inhibitor 43.8, G6PDH CS inactive and TbHK1 inh inactive.
`CCOC(=O)c1nn(-c2ccccc2C)c(=O)c2c(N)scc12` gave PfGluPho inh inactive, Diaph inh CS inactive, HKDC1 inhibitor inactive, G6PDH CS inactive and TbHK1 inh inactive.
For COc1ccc(C(=O)Nn2c(CC(C)C)nc3cc(OC)c(OC)cc3c2=O)c(OC)c1 the results were PfGluPho inh inactive and HKDC1 inhibitor inactive.
Screening CCCCn1c(C)cc2cc(O)ccc21 returned PfGluPho inh inactive, Diaph inh CS inactive, HKDC1 inhibitor inactive, G6PDH CS 57 and TbHK1 inh inactive.
Cn1c(C(=O)OC(C(=O)NC2CCCC2)c2ccncc2)cc2sccc21 (centres undefined) was read as PfGluPho inh inactive, Diaph inh CS inactive, HKDC1 inhibitor inactive, G6PDH CS inactive and TbHK1 inh inactive.
C=CCCCCCCCCC(=O)Nc1c[nH]c(=O)[nH]c1=O was read as PfGluPho inh inactive, Diaph inh CS inactive, HKDC1 inhibitor inactive, G6PDH CS inactive and TbHK1 inh inactive.
For CCN(CCO)c1ncnc2c1sc1nc(C(C)C)c3c(c12)CC(C)(C)OC3 the results were PfGluPho inh inactive, Diaph inh CS 63, HKDC1 inhibitor inactive, G6PDH CS inactive and TbHK1 inh inactive.
For CCOC(=O)c1sc(=S)n(-c2ccc(OC)cc2)c1C the results were PfGluPho inh inactive, HKDC1 inhibitor inactive and TbHK1 inh inactive.
Screening CC(Cl)C(=O)c1ccc2c(c1)CCN2C(=O)C1CC1 (centres undefined) returned PfGluPho inh inactive, Diaph inh CS 62, HKDC1 inhibitor inactive, G6PDH CS inactive and TbHK1 inh inactive.
COc1cc(CN2CCC(C(=O)NC3CCCC3)CC2)cc(OC)c1O was read as PfGluPho inh inactive, Diaph inh CS inactive, HKDC1 inhibitor inactive, G6PDH CS 53 and TbHK1 inh inactive.
CCSc1ncnc2c1sc1nc(-c3ccco3)c3c(c12)CC(C)(C)OC3 was read as Diaph inh CS inactive, G6PDH CS inactive and TbHK1 inh inactive.
CCN1CCN(C(c2ccc(OC)c(OC)c2)c2nnnn2C(C)(C)C)CC1 (centres undefined) was read as PfGluPho inh inactive, Diaph inh CS inactive, HKDC1 inhibitor inactive, G6PDH CS inactive and TbHK1 inh inactive.
`CC(C)Oc1cccc(C(=O)C2CCCN(C(=O)c3ccoc3)C2)c1` (centres undefined) gave PfGluPho inh inactive, Diaph inh CS inactive, HKDC1 inhibitor inactive, G6PDH CS inactive and TbHK1 inh inactive.
Screening Cc1ccc(C)c2nc3sc(C(=O)N4CCOCC4)c(N)c3cc12 returned PfGluPho inh inactive, Diaph inh CS inactive, HKDC1 inhibitor inactive, G6PDH CS inactive and TbHK1 inh inactive.
`CCC(C(=O)NC1CCCCC1)n1nc(C)c2c(C)n(-c3ccccc3)nc2c1=O` (centres undefined) gave PfGluPho inh inactive and HKDC1 inhibitor inactive.
Cc1c(Cl)cccc1NS(=O)(=O)c1ccc2c(c1)C1C=CCC1C(c1ccc(C(=O)O)cc1)N2 (centres undefined) was read as PfGluPho inh inactive, Diaph inh CS 59, HKDC1 inhibitor inactive, G6PDH CS inactive and TbHK1 inh 52.
`CCOc1ccc(CCNC(=O)c2cc(=O)[nH]c3ccc(S(=O)(=O)N(CC)CC)cc23)cc1OCC` gave PfGluPho inh inactive and HKDC1 inhibitor inactive.
`CC(C)CCn1c(COc2ccccc2)n[nH]c1=S` gave PfGluPho inh inactive, Diaph inh CS inactive, HKDC1 inhibitor inactive, G6PDH CS inactive and TbHK1 inh inactive.
Screening S=c1[nH]nc(-c2ccco2)n1/N=C/C=C/c1ccco1 returned PfGluPho inh inactive, Diaph inh CS 64, HKDC1 inhibitor inactive, G6PDH CS inactive and TbHK1 inh inactive.
For N=C1/C(=C\c2ccc(SCc3ccco3)o2)C(=O)N=C2SC=NN12 the results were PfGluPho inh inactive, Diaph inh CS 54, HKDC1 inhibitor inactive, G6PDH CS inactive and TbHK1 inh inactive.
Screening Cc1ccc(C(=O)NC(=S)NNC(=O)CCN2CCOCC2)cc1 returned PfGluPho inh inactive, Diaph inh CS 67, HKDC1 inhibitor inactive, G6PDH CS inactive and TbHK1 inh inactive.
`O=C(Nc1ccccn1)N1CCOCC1` gave PfGluPho inh inactive, Diaph inh CS inactive, HKDC1 inhibitor inactive, G6PDH CS inactive and TbHK1 inh inactive.
Screening CN1C(=O)CSc2ccc(NC(=O)NCCC3=CCCCC3)cc21 returned PfGluPho inh inactive, Diaph inh CS inactive, HKDC1 inhibitor inactive, G6PDH CS inactive and TbHK1 inh inactive.
COc1ccccc1NC(=O)c1cc(C)nc2ccccc12 was read as PfGluPho inh inactive, Diaph inh CS 63.0, HKDC1 inhibitor inactive, G6PDH CS inactive and TbHK1 inh inactive.
For Cc1ccc(-n2c(=S)[nH]c3sc4c(c3c2=O)CCC4)cc1 the results were PfGluPho inh inactive, Diaph inh CS 53, HKDC1 inhibitor inactive, G6PDH CS inactive and TbHK1 inh inactive.
Cc1ccc(NC(=S)Nc2ccccn2)cc1C was read as PfGluPho inh inactive, HKDC1 inhibitor inactive and TbHK1 inh inactive.
Screening O=C(O)c1ccccc1-c1ccc(/C=c2\sc3nc4cc(Br)cnc4n3c2=O)o1 returned PfGluPho inh inactive, Diaph inh CS 56, HKDC1 inhibitor 68, G6PDH CS inactive and TbHK1 inh inactive.
CCN(CC)c1ccc2c(C)c(Cl)c(=O)oc2c1 was read as PfGluPho inh inactive, Diaph inh CS inactive, HKDC1 inhibitor inactive, G6PDH CS inactive and TbHK1 inh inactive.
`O=C(NC1CCCC1)c1sc(=S)n2c1[nH]c(=O)c1ccccc12` gave PfGluPho inh inactive, Diaph inh CS 61, HKDC1 inhibitor inactive, G6PDH CS inactive and TbHK1 inh inactive.
CCO[C@H]1OC(C(=O)N2CCN(C)CC2)=C[C@@H](c2ccc(C(F)(F)F)cc2)[C@@H]1CCCO was read as PfGluPho inh inactive, Diaph inh CS 74, HKDC1 inhibitor inactive, G6PDH CS inactive and TbHK1 inh inactive.
O=C(Nc1ccc2nc(-c3ccco3)c(-c3ccco3)nc2c1)N1CCCCCC1 was read as PfGluPho inh inactive, Diaph inh CS 93.7, HKDC1 inhibitor 45.2, G6PDH CS inactive and TbHK1 inh inactive.
CCCc1nc2c(o1)CC(CC(C)SCC)CC2=O (centres undefined) was read as PfGluPho inh inactive, Diaph inh CS inactive, HKDC1 inhibitor inactive, G6PDH CS inactive and TbHK1 inh inactive.
For O=C(NCCN=C1NS(=O)(=O)c2ccccc21)c1ccccc1 the results were PfGluPho inh inactive and HKDC1 inhibitor inactive.
For COc1ccc(OC)c(CN2CCC(N3CCC(C(=O)NC4CC4)CC3)CC2)c1 the results were PfGluPho inh inactive and HKDC1 inhibitor inactive.
`CCOC(=O)C1=C(O)/C(=C/c2ccc(OCC(=O)O)c(OCC)c2)SC1=Nc1ccc(C)cc1` gave PfGluPho inh inactive, Diaph inh CS 62, HKDC1 inhibitor inactive, G6PDH CS inactive and TbHK1 inh inactive.
`NC(=O)Cc1ccc(C(=O)c2ccc(Cl)cc2Cl)s1` gave PfGluPho inh inactive, Diaph inh CS inactive, HKDC1 inhibitor inactive, G6PDH CS inactive and TbHK1 inh inactive.

From PubChem
